Data: ChEMBL document CHEMBL1152166, “Activation and inhibition of leukotriene A4 hydrolase aminopeptidase activity by diphenyl ether and derivatives” (Bioorg Med Chem Lett, 2008)
Calls of active or inactive are those of the source. No cut-off for these calls is given here.

What was measured:
[1] = biological target: T1, Leukotriene A-4 hydrolase (Homo sapiens, UniProt P09960); experiment: Inhibition of aminopeptidase activity of human recombinant leukotriene A4 hydrolase expressed in Escherichia coli assessed as p-nitroanilide release by spectrophotometry
T1 sequence (P09960 whole entry): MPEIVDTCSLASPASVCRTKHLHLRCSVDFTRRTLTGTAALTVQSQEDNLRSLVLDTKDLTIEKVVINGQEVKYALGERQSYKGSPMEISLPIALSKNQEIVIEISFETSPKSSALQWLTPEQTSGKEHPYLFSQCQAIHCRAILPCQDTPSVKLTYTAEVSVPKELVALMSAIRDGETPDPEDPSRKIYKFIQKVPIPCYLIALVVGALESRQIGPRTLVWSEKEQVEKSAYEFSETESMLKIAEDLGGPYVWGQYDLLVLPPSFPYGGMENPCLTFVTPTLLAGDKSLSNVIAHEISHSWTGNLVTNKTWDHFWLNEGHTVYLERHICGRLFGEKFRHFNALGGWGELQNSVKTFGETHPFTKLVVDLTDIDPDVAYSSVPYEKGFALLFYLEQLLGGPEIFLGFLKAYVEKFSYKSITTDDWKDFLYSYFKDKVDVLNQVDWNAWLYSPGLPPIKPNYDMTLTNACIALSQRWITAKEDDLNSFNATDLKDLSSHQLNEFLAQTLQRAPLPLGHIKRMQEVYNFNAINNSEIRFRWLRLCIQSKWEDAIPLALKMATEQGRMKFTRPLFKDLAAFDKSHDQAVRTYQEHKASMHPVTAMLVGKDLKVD
Procedure, shortened: (§1)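 Recombinant human LTA4H, expressed from a pET 21a construct in E. coli and purified by ammonium sulfate precipitation, anion-exchange and gel filtration. Aminopeptidase activity was read spectrophotometrically as p-nitroanilide released from Ala-pNA. Values are the average of three experiments with standard deviation. Substrate dependence was examined by Lineweaver–Burk analysis to give apparent Km, Vmax, KA, α and β.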

[2] = biological target: T2, Leukotriene A-4 hydrolase (Homo sapiens) (UniProt P09960); experiment: Inhibition of epoxide hydrolase activity of human recombinant leukotriene A4 hydrolase expressed in Escherichia coli assessed as LTB4 production at 100 uM by RP-HPLC
T2 sequence (whole entry): T1 sequence (P09960 whole entry)

[3] = biological target: T2, Leukotriene A-4 hydrolase (Homo sapiens); experiment: Activation of aminopeptidase activity of human recombinant leukotriene A4 hydrolase expressed in Escherichia coli by spectrophotometry in presence of >0.65 mM […]; procedure, shortened: as §1
[4] = biological target: T2, Leukotriene A-4 hydrolase (Homo sapiens); experiment: Inhibition of aminopeptidase activity of human recombinant leukotriene A4 hydrolase expressed in Escherichia coli by spectrophotometry in presence of <0.65 mM […]; procedure, shortened: as §1
[5] = biological target: T1, Leukotriene A-4 hydrolase; experiment: Activation of aminopeptidase activity of human recombinant leukotriene A4 hydrolase expressed in Escherichia coli assessed as p-nitroanilide release by spectrophotometry; procedure, shortened: as §1
[6] = biological target: T2, Leukotriene A-4 hydrolase (Homo sapiens); experiment: Activation of aminopeptidase activity of human recombinant leukotriene A4 hydrolase expressed in Escherichia coli assessed as p-nitroanilide release at 100 uM by spectrophotometry; procedure, shortened: as §1
[7] = biological target: T1, Leukotriene A-4 hydrolase; experiment: Inhibition of epoxide hydrolase activity of human recombinant leukotriene A4 hydrolase expressed in Escherichia coli assessed as LTB4 production by RP-HPLC

| Compound | IC50 [1] | Activity [2] | Activity [3] | Activity [4] | AC50 [5] | Activity [6] | IC50 [7] |
| --- | --- | --- | --- | --- | --- | --- | --- |
| CCCCCOc1ccc(Oc2ccccc2)cc1 | 4.13 µM | inactive | – | – | – | – | – |
| CCCCOc1ccc(Oc2ccc(O)cc2)cc1 | 5.56 µM | inactive | – | – | – | – | – |
| CCCCCOc1ccc(Oc2ccc(O)cc2)cc1 | 2.48 µM | inactive | – | – | – | – | – |
| CCCOc1ccc(Oc2ccccc2)cc1 | – | inactive | Active | Active | – | – | – |
| c1ccc(Oc2ccccc2)cc1 [DIPHENYLETHER] | – | inactive | – | – | 6.01 µM | Active | – |
| COc1ccc(Oc2ccc(O)cc2)cc1 | – | inactive | – | – | 17 µM | Active | – |
| COc1ccc(Oc2ccccc2)cc1 | – | inactive | – | – | 3.39 µM | Active | – |
| CCCOc1ccc(Oc2ccc(O)cc2)cc1 | 5.69 µM | inactive | – | – | – | – | – |
| CCOc1ccc(Oc2ccc(O)cc2)cc1 | – | inactive | – | – | 14.8 µM | Active | – |
| NCCOc1ccc(Oc2ccccc2)cc1 | 0.228 µM | – | – | – | – | – | 0.035 µM |
| CCOc1ccc(Oc2ccccc2)cc1 | – | inactive | – | – | 2.82 µM | Active | – |
| Oc1ccc(Oc2ccccc2)cc1 | – | inactive | – | – | 11.1 µM | Active | – |
| CCCCOc1ccc(Oc2ccccc2)cc1 | 5.72 µM | inactive | – | – | – | – | – |
